For assay [1], the species on record is Cavia porcellus. In words: Compound was evaluated for the inhibitory activity against slow reacting substance of anaphylaxis (SRS-A) of guinea pig ileum. It is filed as functional, organism-based. The essentials: (§1)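 Guinea pig ileum strip in Tyrode's solution at 37 °C, aerated with 95% O2-5% CO2. SRS-A came from rat peritoneal shock fluid after passive peritoneal anaphylaxis, and its specificity was checked against atropine (5 × 10^-7 M) and mepyramine (10^-6 M). The SRS-A dose was set to give ca. 60% of maximal contraction. Antagonist was added 2 min before challenge; percent inhibition was read, and IC50 was interpolated from dose-response curves.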

For assay [2], the system named is Cavia porcellus. The experiment in a line: Compound was evaluated in vivo for collapse time in guinea pig anaphylaxis model at dose 10 mg/kg. It is filed as functional. The essentials:
(§2)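 Guinea pigs were sensitized with 10% ovalbumin (1 mL s.c. plus 1 mL i.p.), and about 4 weeks later received the antagonist orally. They were then exposed to aerosolized ovalbumin, with collapse time as the endpoint and no collapse within 6 min taken as maximal protection. Groups (4–15 animals) were compared with controls by one-way ANOVA and Dunnett's test after Bartlett's test.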

The species entered for assay [3] is Cavia porcellus. The experiment in a line: Compound was evaluated for the inhibitory activity against Acetylcholine in guinea pig ileum. It is filed as functional. On the set-up: concentration or dose not given beside the values.
The species named for assay [4] is Cavia porcellus. The experiment in a line: Compound was evaluated for the inhibitory activity against Histamine in guinea pig ileum. It is filed as functional. Set-up: concentration or dose not given beside the values.
For assay [5], the species on record is Cavia porcellus. The experiment in a line: Compound was evaluated for the inhibitory activity against slow reacting substance of anaphylaxis (SRS-A) of guinea pig ileum;NA means not active. It is filed as functional, organism-based. The essentials:
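Guinea pig ileum strip in Tyrode's solution at 37 °C, aerated with 95% O2-5% CO2. SRS-A came from rat peritoneal shock fluid after passive peritoneal anaphylaxis, dosed to give ca. 60% of maximal contraction. Atropine (5 × 10^-7 M) and mepyramine (10^-6 M) checks were run. Antagonist was added 2 min before SRS-A challenge, and percent inhibition recorded. IC50 was interpolated from two or at least three dose-response curves.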

Assay [6] is filed under the species Cavia porcellus. In words: Compound was evaluated for the inhibitory activity against Serotonin in guinea pig ileum. It is filed as functional.
For assay [7], the system named is Cavia porcellus. The experiment in a line: Compound was evaluated in vivo for collapse time in guinea pig anaphylaxis model at dose 5 mg/kg. It is filed as functional. The essentials:
as §2

The species named for assay [8] is Cavia porcellus. In words: Compound was evaluated for the inhibitory activity against slow reacting substance of anaphylaxis (SRS-A) of guinea pig ileum;NA denotes not active. It is filed as functional, organism-based. The essentials:
as §1

SMILES strings stand for the structures. In brackets after ≈: the same amount, converted by molar mass.

One may read the IC50 as the point on the concentration scale where inhibition reaches its midpoint. As for `C=C(C)[C@H]1Cc2c(ccc3c2OC2COc4cc(OC)c(OC)cc4C2/C3=N/O)O1` (stereo not given in full), the IC50 in the assay filed under Cavia porcellus [1] is 0.4 µg/mL (≈ 0.977 µM). In the assay with Cavia porcellus [2], the Collapse time was 248 s.

What is called Inhibition is how much of the control response was suppressed. In turn, `C=C(C)[C@H]1Cc2c(ccc(C(=O)Cc3cc(OC)c(OC)cc3OCC(=O)O)c2O)O1` showed a Collapse time with Cavia porcellus [2] of 167 s. In addition, the Inhibition in the assay listed under Cavia porcellus [3] and in the assay filed under Cavia porcellus [4] was 0% throughout. The IC50 entry in the assay filed under Cavia porcellus [5] is listed as “Not Active”.

Compound `C=C(C)[C@H]1Cc2c(ccc3c2OC2COc4cc(OC)c(OC)cc4C2/C3=N/OC(C)=O)O1` (stereo not given in full) returned an IC50 in the assay listed under Cavia porcellus [1] of 0.4 µg/mL (≈ 0.886 µM).

In the assay listed under Cavia porcellus [1], `C=C(C)[C@H]1Cc2c(ccc3c2O[C@H]2COc4cc(OC)c(OC)cc4[C@H]2C3=O)O1` had an IC50 of 0.0247 µg/mL (≈ 0.0626 µM). In the assay on Cavia porcellus [2], this compound showed a Collapse time of 240 s. In addition, the figures for the Inhibition in the assay filed under Cavia porcellus [3], in the assay filed under Cavia porcellus [6] and in the assay listed under Cavia porcellus [4] were 11%, 87% and 28%, respectively.

Take `COc1cc2c(cc1OC)[C@@H]1C(=O)c3ccc4c(c3O[C@@H]1CO2)C[C@H](C(C)C)O4`: the IC50 in the assay filed under Cavia porcellus [1] came to 0.0238 µg/mL (≈ 0.06 µM). In addition, the Inhibition in the assay filed under Cavia porcellus [3] is 25%; in the assay listed under Cavia porcellus [6], 60%; in the assay filed under Cavia porcellus [4], 29%.

As to `C=C(C)[C@H]1Cc2c(ccc3c2OC2COc4cc(OC)c(OC)cc4C2(OC(C)=O)C3=O)O1` (stereo not given in full) [ACETYLROTENOLENE], the Inhibition in the assay listed under Cavia porcellus [3] and in the assay filed under Cavia porcellus [4] was 0% each time. In addition, in the assay listed under Cavia porcellus [5], the IC50 result is “Not Active”.

For the compound `C=C(C)[C@H]1Cc2c(ccc3c(=O)c4c(oc23)COc2cc(OC)c(OC)cc2-4)O1` [DEHYDROROTENONE], the Collapse time in the assay with Cavia porcellus [2] is listed as 248 s; in the assay with Cavia porcellus [7], 216 s. Also, the Inhibition in the assay filed under Cavia porcellus [3] and in the assay listed under Cavia porcellus [4] was 0% throughout. Moreover, in the assay listed under Cavia porcellus [8], the IC50 entry is on record as “Not Active”.

`CCCc1c(OCC(O)COc2ccc3c(=O)cc(C(=O)[O-])oc3c2CCC)ccc(C(C)=O)c1O.[Na+]` (stereo not given) [FPL-55712 SODIUM SALT] yielded an IC50 in the assay listed under Cavia porcellus [1] of 0.042 µg/mL. The Collapse time with Cavia porcellus [2] is recorded as 253 s. The Inhibition in the assay listed under Cavia porcellus [3], in the assay listed under Cavia porcellus [6] and in the assay listed under Cavia porcellus [4] was 0% throughout.

In the assay listed under Cavia porcellus [1], `COc1cc2c(cc1OC)[C@@H]1C(=O)c3ccc4oc(C(C)C)cc4c3O[C@@H]1CO2` [ISOROTENONE] came in with an IC50 of 0.062 µg/mL (≈ 0.157 µM). In addition, the Collapse time with Cavia porcellus [2] stood at 211 s. Further, the results for the Inhibition in the assay listed under Cavia porcellus [3] and in the assay listed under Cavia porcellus [4] were 28% and 30%, respectively.

`C=C(C)[C@H]1Cc2c(ccc3c2OC2COc4cc(OC)c(OC)cc4C2/C3=N/OC(=O)OCC)O1` (stereo not given in full) [O-CARBETHOXY ROTENONE OXIME] showed a half-maximal inhibitory concentration (IC50) in the assay filed under Cavia porcellus [1] of 0.4 µg/mL (≈ 0.831 µM).

With `C=C(C)[C@H]1Cc2c(ccc3c2O[C@@H]2COc4cc(OC)c(OC)cc4[C@@H]2C3=O)O1` [ROTENONE], the IC50 in the assay filed under Cavia porcellus [1] is 0.0155 µg/mL (≈ 0.0393 µM). Also, the Collapse time with Cavia porcellus [7] was determined as 288 s. Also, the Inhibition stood at 15% in the assay listed under Cavia porcellus [3], 92% in the assay listed under Cavia porcellus [6] and 38% in the assay filed under Cavia porcellus [4].

With `COc1cc2c(cc1OC)[C@]1(O)C(=O)c3ccc4c(c3O[C@@H]1CO2)C=CC(C)(C)O4` [TEPHROSIN], the IC50 in the assay listed under Cavia porcellus [1] came out at 0.2 µg/mL (≈ 0.487 µM).

For the origin of these results see ChEMBL document CHEMBL1121506, “Evaluation of rotenone and related compounds as antagonists of slow-reacting substance of anaphylaxis” (J Med Chem, 1980).
